Active and inactive are the calls of the source. The rule behind the calls is not given here.

Test [1] addresses T1, Subtilisin-like protease 1 (Plasmodium falciparum, UniProt O61142).
T1 sequence (O61142 whole entry): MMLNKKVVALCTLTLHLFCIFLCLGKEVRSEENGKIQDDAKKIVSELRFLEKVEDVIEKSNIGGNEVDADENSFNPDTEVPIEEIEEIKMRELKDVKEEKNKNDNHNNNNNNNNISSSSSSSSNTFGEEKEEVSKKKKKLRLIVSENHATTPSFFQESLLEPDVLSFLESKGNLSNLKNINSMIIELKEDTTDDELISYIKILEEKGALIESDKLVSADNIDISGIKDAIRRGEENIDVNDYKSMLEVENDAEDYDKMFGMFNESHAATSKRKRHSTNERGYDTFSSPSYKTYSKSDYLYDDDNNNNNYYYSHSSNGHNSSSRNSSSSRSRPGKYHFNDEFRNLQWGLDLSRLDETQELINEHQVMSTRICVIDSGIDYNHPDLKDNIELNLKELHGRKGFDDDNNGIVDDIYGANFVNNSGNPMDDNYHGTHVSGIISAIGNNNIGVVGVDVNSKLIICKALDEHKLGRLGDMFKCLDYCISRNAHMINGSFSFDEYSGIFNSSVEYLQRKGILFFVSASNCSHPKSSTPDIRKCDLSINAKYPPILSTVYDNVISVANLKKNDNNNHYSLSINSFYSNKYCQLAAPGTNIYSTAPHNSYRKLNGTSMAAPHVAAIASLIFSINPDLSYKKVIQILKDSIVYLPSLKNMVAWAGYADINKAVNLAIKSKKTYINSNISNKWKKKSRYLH
The test is described as follows: Inhibition of Plasmodium falciparum SUB1. In outline: (§1)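 Chymotrypsin-treated recombinant PfSUB1 stock (228 U/mL) was diluted 1:500 in 20 mM Tris-HCl pH 8.2, 150 mM NaCl, 12 mM CaCl2, 25 mM CHAPS. Inhibitor DMSO stocks (500 to 0.01 μM) were diluted 1:100 and preincubated with enzyme for 5 min. Fluorogenic SERA4st1F-6R12 substrate was then added (0.1 μM final), with ex 552/em 580 nm read every 3 min for 60 min.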

The target in test [2] is T1, Subtilisin-like protease 1. Put plainly: Inhibition of recombinant Plasmodium falciparum SUB1 using Ac-CKITAQDDEESC-OH as fluorogenic substrate pre-incubated for 5 mins followed by substrate addition and measured every 3 mins for 60 mins by fluorescence based SpectraMax M5e plate reader. In outline: as §1
For test [3], the target named is T2, Proteasome Macropain subunit MB1 (Homo sapiens, UniProt P28074).
T2 sequence (P28074 whole entry): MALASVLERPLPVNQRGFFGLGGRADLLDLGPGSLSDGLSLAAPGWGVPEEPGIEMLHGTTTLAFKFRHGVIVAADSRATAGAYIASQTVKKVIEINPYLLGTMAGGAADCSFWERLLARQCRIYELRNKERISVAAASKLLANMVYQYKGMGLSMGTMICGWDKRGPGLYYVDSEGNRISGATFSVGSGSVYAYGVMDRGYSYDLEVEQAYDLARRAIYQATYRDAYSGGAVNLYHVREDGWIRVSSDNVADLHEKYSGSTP
The test is described as follows: Inhibition of human 20s proteasome beta5 subunit mediated chymotrypsin-like activity using LLVY-R110 as substrate measured every three mins for 1 hr by fluorescence based SpectraMax M5e plate reader. In outline:
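Purified human 20S proteasome was diluted in TBS pH 7.4 to a 0.44 μM intermediate stock. Serial DMSO dilutions of inhibitor (1 μL) went into a 100 μL reaction with LLVY-R110 substrate, and 1 μL of proteasome stock was added to start.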

Test [4] is described as follows: Selectivity ratio IC50 for human 20s proteasome beta5 subunit mediated chymotrypsin-like activity to IC50 for Plasmodium falciparum SUB1.
Test [5] concerns the target T3, Subtilisin-like protease 1 (Plasmodium falciparum) (UniProt O61142).
T3 sequence (whole entry): T1 sequence (O61142 whole entry)
The test is described as follows: Inhibition of recombinant Plasmodium falciparum SUB1 using Ac-CKITAQDDEESC-OH as fluorogenic substrate at 1 uM pre-incubated for 5 mins followed by substrate addition and measured every 3 mins for 60 mins by fluorescence based SpectraMax M5e plate reader. Particulars: time 65.0 min.

The IC50 is the point on the concentration scale where inhibition reaches its midpoint. Turning to `CC(=O)N[C@H](C(=O)N[C@H](C(=O)NCC(=O)N[C@@H](C)B(O)O)[C@@H](C)O)C1CCCC1`, the IC50 in test [1] was 9.3 nM.
As to `CC[C@H](C)[C@H](NC(=O)[C@@H](NC(=O)c1ccccc1)C1CCCC1)C(=O)NCC(=O)N[C@@H](C)B(O)O`, in test [2], the IC50 worked out at 3.2 nM.
For the molecule `CC(=O)N[C@H](C(=O)N[C@H](C(=O)NCC(=O)N[C@H]1CCC(=O)OB1O)[C@@H](C)O)C1CCCC1`, the IC50 in test [3] came out at 35600 nM; in test [1], 18.7 nM. The Ratio IC50 in test [4] turned out to be 1900.
Turning to `CC(C)C[C@H](NC(=O)[C@H](Cc1ccccc1)NC(=O)c1cnccn1)B(O)O`, in test [5], the inhibition result was “inactive”.
`CC[C@H](C)[C@H](NC(=O)[C@@H](NC(=O)c1cc(C)cc(C)c1)C1CCCC1)C(=O)NCC(=O)N[C@H]1CCC(=O)OB1O`: in test [3], half-maximal inhibition (IC50) required 1000 nM.

The record behind these values is ChEMBL document CHEMBL5523765, “Peptidic Boronic Acid Plasmodium falciparum SUB1 Inhibitors with Improved Selectivity over Human Proteasome” (J Med Chem, 2024).
